pKi: −log10 of the molar value.
What was measured:
D(2) dopamine receptor = D(2) dopamine receptor (Homo sapiens, UniProt P14416); experiment: Displacement of [3H]-Raclopride from human dopamine D2L receptor expressed in HEK293 cell membranes after 1 hr by microbeta counting method
Method in brief: (§1)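 HEK293 (5-HT1A, 5-HT6, 5-HT7b, D2L) or CHO-K1 (5-HT2A) membranes, all Tris–HCl with 4 mM MgCl2 plus receptor-specific EDTA/pargyline/ascorbate (D2L adds NaCl, KCl, CaCl2). Nonspecific binding: 10 μM 5-HT (5-HT1A, 5-HT7), chlorpromazine (5-HT2A), methiothepine (5-HT6), haloperidol (D2L). Triplicate, 7–8 concentrations (10⁻¹¹–10⁻⁴ M), filtration; Ki via Cheng–Prusoff, mean of three experiments. Incubation 1 h 37 °C; 5-HT1A 1 h and 5-HT2A 1.5 h, room temperature.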

[1] = target: Histamine H1 receptor (Homo sapiens) (UniProt P35367); experiment: Displacement of [3H]pyrilamine from recombinant human histamine H1 receptor at 1 uM after 60 mins by scintillation counting relative to control
Histamine H1 receptor (Homo sapiens), sequence (P35367 whole entry): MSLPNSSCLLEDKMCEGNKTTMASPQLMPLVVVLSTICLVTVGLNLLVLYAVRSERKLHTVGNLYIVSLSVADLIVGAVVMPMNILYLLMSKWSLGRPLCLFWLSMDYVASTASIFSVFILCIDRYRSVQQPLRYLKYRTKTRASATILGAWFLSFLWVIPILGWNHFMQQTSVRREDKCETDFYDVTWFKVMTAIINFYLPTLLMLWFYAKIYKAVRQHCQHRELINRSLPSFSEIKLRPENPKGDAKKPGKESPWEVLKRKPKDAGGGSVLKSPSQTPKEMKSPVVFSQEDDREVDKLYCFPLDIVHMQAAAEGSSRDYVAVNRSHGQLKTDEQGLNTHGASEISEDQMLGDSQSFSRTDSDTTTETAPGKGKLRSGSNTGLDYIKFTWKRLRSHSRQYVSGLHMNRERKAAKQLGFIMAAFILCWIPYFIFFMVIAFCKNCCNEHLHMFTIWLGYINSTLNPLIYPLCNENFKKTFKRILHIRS

[2] = target: T1, 5-hydroxytryptamine receptor 1A (Homo sapiens, UniProt P08908); experiment: Displacement of [3H]-8-OH-DPAT from human 5HT1AR expressed in HEK293 cell membranes after 1 hr by microbeta counting method
T1 sequence (P08908 whole entry): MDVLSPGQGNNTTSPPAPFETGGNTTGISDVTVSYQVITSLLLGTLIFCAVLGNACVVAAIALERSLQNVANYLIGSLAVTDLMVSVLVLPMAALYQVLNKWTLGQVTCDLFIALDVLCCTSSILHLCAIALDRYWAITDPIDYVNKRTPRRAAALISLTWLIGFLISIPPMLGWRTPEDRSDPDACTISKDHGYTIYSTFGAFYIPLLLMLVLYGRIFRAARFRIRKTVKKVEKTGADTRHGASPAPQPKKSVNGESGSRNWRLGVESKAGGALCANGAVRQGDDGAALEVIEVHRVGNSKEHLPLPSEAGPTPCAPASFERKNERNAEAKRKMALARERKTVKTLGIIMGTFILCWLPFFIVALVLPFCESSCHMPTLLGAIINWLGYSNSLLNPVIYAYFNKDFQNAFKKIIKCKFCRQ
Method in brief: as §1, with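 “experiments.” for “experiments. Incubation 1 h 37 °C; 5-HT1A 1 h and 5-HT2A 1.5 h, room temperature.”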

Cytochrome P450 2D6 = Cytochrome P450 2D6 (Homo sapiens, UniProt P10635); experiment: Induction of CYP2D6 (unknown origin) at 0.025 to 25 uM after 2 hrs by firefly luciferase-luminescence based P450-glo assay; type: ADME
Cytochrome P450 2D6, sequence (P10635 whole entry, canonical isoform): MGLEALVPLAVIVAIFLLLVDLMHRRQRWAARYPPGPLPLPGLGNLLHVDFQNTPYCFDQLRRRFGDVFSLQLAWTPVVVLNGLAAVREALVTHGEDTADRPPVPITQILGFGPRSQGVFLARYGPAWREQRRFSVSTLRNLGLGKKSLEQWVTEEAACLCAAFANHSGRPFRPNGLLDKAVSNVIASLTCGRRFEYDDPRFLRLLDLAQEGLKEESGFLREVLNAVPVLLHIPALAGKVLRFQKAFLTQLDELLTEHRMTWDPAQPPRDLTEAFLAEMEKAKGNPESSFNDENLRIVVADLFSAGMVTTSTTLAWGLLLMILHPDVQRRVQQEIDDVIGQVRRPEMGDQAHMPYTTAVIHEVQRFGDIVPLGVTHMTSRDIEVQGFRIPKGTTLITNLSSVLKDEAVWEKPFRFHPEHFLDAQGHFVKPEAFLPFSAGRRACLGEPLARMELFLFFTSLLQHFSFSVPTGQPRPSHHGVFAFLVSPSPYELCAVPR
Method in brief: (§2)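 Recombinant CYP3A4 or CYP2D6 incubated 2 h with test compound (0.025–25 μM final) and an isoform-specific luciferin derivative. Firefly luciferase then added, and luminescence is proportional to D-luciferin formed. Reference inhibitors: ketoconazole (CYP3A4) and quinidine (CYP2D6, 0.1–100 nM).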

Cytochrome P450 3A4 = Cytochrome P450 3A4 (Homo sapiens, UniProt P08684); experiment: Inhibition of CYP3A4 (unknown origin) at 0.025 to 25 uM after 2 hrs by firefly luciferase-luminescence based P450-glo assay; type: ADME; method in brief: as §2
Cytochrome P450 3A4, sequence (P08684 whole entry): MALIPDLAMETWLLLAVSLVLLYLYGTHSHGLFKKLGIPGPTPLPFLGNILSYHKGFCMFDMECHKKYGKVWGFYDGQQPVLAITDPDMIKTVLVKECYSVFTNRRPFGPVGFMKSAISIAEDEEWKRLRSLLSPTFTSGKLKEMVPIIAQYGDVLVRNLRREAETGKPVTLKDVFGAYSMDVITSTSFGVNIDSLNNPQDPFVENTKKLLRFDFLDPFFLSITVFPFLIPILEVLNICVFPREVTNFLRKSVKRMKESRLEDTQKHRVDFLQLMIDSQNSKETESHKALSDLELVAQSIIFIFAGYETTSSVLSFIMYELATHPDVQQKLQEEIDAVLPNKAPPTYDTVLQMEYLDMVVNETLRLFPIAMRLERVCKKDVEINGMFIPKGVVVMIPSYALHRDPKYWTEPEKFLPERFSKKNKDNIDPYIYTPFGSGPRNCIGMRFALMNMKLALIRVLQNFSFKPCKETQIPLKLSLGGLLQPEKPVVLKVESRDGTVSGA

[3] = target: 5-hydroxytryptamine receptor 2A (Homo sapiens, UniProt P28223); experiment: Displacement of [3H]-Ketanserin from human 5HT2AR expressed in CHO-K1 cell membranes after 1.5 hrs by microbeta counting method
5-hydroxytryptamine receptor 2A, sequence (P28223 whole entry): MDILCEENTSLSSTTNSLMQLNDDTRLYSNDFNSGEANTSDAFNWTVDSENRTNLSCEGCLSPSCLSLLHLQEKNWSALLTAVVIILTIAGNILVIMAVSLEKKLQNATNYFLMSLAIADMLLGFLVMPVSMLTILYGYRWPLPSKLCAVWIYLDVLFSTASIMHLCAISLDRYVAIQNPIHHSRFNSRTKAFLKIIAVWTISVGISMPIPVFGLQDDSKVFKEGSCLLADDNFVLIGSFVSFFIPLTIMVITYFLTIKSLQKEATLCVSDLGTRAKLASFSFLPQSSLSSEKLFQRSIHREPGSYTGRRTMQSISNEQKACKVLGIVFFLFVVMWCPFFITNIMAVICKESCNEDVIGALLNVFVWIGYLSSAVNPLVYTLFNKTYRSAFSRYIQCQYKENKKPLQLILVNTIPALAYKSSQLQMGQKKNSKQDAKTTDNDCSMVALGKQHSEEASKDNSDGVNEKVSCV
Method in brief: as §1, with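 “experiments.” for “experiments. Incubation 1 h 37 °C; 5-HT1A 1 h and 5-HT2A 1.5 h, room temperature.”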

[4] = target: Histamine H3 receptor (Homo sapiens) (UniProt Q9Y5N1); experiment: Displacement of [3H]Nalpha-Me-histamine from recombinant human histamine H3 receptor at 1 uM after 60 mins by scintillation counting relative to control
Histamine H3 receptor (Homo sapiens), sequence (Q9Y5N1 whole entry): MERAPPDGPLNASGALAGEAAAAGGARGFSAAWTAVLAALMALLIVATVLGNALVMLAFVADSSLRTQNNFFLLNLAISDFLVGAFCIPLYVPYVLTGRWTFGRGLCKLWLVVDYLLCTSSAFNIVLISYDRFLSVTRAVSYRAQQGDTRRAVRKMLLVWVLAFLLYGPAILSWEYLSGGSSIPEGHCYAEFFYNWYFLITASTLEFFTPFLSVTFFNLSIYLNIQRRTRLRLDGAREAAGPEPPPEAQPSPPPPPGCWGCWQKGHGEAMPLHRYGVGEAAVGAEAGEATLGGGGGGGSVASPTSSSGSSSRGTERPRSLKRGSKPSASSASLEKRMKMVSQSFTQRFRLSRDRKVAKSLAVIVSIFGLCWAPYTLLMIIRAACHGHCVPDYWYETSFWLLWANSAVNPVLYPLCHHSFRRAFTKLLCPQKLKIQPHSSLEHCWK

[5] = target: T2, Muscarinic acetylcholine receptor M1 (Homo sapiens) (UniProt P11229); experiment: Displacement of [3H]pirenzepine from recombinant human muscarinic M1 receptor at 1 uM after 60 mins by scintillation counting relative to control
T2 sequence (whole entry): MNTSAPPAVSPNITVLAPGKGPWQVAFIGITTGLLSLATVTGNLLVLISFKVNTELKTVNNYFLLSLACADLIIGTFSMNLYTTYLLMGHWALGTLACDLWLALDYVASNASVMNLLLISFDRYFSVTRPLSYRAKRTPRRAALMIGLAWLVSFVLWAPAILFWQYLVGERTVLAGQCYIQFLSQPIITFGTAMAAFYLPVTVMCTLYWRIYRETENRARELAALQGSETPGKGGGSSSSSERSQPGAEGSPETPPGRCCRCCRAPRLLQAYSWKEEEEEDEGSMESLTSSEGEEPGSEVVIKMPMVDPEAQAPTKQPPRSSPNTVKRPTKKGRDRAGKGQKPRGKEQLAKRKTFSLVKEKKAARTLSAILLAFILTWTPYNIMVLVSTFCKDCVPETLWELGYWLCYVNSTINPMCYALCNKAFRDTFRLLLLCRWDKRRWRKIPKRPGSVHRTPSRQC

[6] = target: D(3) dopamine receptor (Homo sapiens) (UniProt P35462); experiment: Displacement of [3H]methyl-spiperone from recombinant human dopamine D3 receptor at 1 uM after 60 mins by scintillation counting relative to control
D(3) dopamine receptor (Homo sapiens), sequence (P35462 whole entry): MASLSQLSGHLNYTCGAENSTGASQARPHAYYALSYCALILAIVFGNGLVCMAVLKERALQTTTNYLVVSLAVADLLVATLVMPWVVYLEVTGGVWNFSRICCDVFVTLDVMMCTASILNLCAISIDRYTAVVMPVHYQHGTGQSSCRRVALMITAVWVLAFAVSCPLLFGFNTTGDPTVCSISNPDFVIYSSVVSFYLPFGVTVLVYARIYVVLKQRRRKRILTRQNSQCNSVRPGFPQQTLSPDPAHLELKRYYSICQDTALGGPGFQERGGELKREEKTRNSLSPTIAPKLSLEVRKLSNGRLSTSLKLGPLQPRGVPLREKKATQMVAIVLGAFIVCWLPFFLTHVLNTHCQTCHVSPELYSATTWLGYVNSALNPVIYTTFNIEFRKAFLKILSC

[7] = Cmax in Wistar rat at 10 mg/kg, po administered as single dose by LC/MS analysis; type: ADME, organism-based; set-up: dose 10 mg/kg, route oral; conditions: in vivo
Method in brief: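 Male Wistar rats (229–272 g), fasted 16 h before and 4 h after dosing, given 10 mg/kg orally in water. Four rats per time point at 15 min, 30 min, 1, 2, 4 and 8 h. Plasma (K3EDTA) and brain homogenate collected and analysed by LC-MS/MS.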

D(2) dopamine receptor, sequence (P14416 whole entry): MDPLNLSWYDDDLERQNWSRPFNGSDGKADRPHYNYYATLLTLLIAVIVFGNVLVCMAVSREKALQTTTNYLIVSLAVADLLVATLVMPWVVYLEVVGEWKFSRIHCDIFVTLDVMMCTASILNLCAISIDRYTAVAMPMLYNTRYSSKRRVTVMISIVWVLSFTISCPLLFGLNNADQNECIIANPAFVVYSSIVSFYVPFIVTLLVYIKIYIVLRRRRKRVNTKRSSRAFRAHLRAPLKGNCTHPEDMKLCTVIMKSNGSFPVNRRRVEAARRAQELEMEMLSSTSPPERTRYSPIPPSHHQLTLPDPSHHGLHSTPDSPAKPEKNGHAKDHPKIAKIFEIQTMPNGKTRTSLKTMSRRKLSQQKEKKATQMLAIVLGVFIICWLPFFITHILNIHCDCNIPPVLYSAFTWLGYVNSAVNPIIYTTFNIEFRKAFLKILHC

With CCc1nc2c(N3CCNCC3)ccnc2n1Cc1cccc(F)c1 as the compound, how does the pKi (D(2) dopamine receptor) read?
The pKi was 5.46.

What about the inhibition [1] of the same compound?
Its inhibition is -4.9%.

And the pKi [2]?
The pKi was 5.55.

What about the Activity (Cytochrome P450 2D6) of the same compound?
The Activity was “Active”.

What about the “inhibition (INH)” value (Cytochrome P450 3A4) of the same compound?
Its value is “Not Active”.

And the pKi [3]?
The pKi was 6.36.

What about the inhibition [4] of the same compound?
The inhibition was 1.6%.

What about the inhibition [5] of the same compound?
Its inhibition is 3%.

And the inhibition [6]?
The inhibition was 18%.

And the Cmax [7]?
The Cmax was 140 ng/mL.

From ChEMBL document CHEMBL4145461, “Novel non-sulfonamide 5-HT6 receptor partial inverse agonist in a group of imidazo[4,5-b]pyridines with cognition enhancing properties” (Eur J Med Chem, 2018)
